According to ChEMBL document CHEMBL1156763, “1,8-Naphthyridines VIII. Novel 5-aminoimidazo[1,2-a] [1,8]naphthyridine-6-carboxamide and 5-amino[1,2,4]triazolo[4,3-a] [1,8]naphthyridine-6-carboxamide derivatives showing potent analgesic or anti-inflammatory activity, respectively, and completely devoid of acute gastrolesivity” (Eur J Med Chem, 2010):

What was measured:
[1] = test system: Mus musculus; test: Sedative activity in Swiss mouse assessed as inhibition of spontaneous locomotor activity at 50 mg/kg, po dose measured for every 5 mins up to 90 mins; format: organism-based; set-up: dose 50 mg/kg, route oral
How it was run: (§1)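 Overnight-fasted mice given compound (0.5% methylcellulose) or vehicle by oral gavage, then housed singly in an activity cage. Locomotion auto-recorded in 5-min intervals for 90 min; pulses of the final 30 min scored. % inhibition versus controls; runs between 9.00 and 13.00; groups of 8–10; Student's t-test.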

[2] = test system: Mus musculus; test: Analgesic activity in Swiss mouse assessed as inhibition of acetic acid-induced writhing response at 25 mg/kg, po administered 1 hr before acetic acid challenge measured for 30 mins relative to control; format: functional
How it was run: (§2)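 Mice of either sex (25–35 g), fasted overnight, dosed by oral gavage with test agent suspended in 0.5% methylcellulose; controls got vehicle alone. Each hind-limb full extension counted as a writhe over 30 min after the noxious agent. % inhibition from treated vs control writhing; groups of 8–10; Student's t-test. Dosing starts at 100 mg/kg, then halved stepwise.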

[3] = test system: Rattus norvegicus; test: Acute gastrolesivity in Wistar rat assessed as appearance of gastric damage at 200 mg/kg, po after 5 hrs; format: toxicity, organism-based, Stomach; set-up: dose 200 mg/kg, route oral; settings: in vivo
How it was run: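 Wistar rats (250–300 g), either sex, fasted overnight; compound suspended in 0.5% methylcellulose, single oral gavage at 200 mg kg^-1 (1 mL 100 g^-1). Stomachs excised 5 h later, fixed in 2% formalin, opened along greater curvature, examined by stereomicroscope by blinded observer. Reported as number of animals with gastric damage over treated animals (eight per group).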

[4] = test system: Rattus norvegicus; test: Antiinflammatory activity against carrageenan-induced paw edema in Wistar rat assessed as inhibition of hind paw edema at 100 mg/kg, po administered 1 hr prior to carrageenan challenge measured after 3 hrs relative to control; format: functional
How it was run: (§3)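 Wistar rats of either sex (250–300 g), fasted overnight, gavaged with compound in 0.5% methylcellulose. 1 h later, 0.1 mL 1% carrageenan injected subcutaneously into the plantar hind paw. Paw volume read by plethysmometer right after injection and 3 h later. Control edema set as 100, % inhibition from swelling difference. Groups of 8–10; Student's t-test.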

[5] = test system: Mus musculus; test: Analgesic activity in Swiss mouse assessed as inhibition of acetic acid-induced writhing response at 50 mg/kg, po administered 1 hr before acetic acid challenge measured for 30 mins relative to control; format: functional; how it was run: as §2
[6] = test system: Mus musculus; test: Sedative activity in Swiss mouse assessed as inhibition of spontaneous locomotor activity at 100 mg/kg, po dose measured for every 5 mins up to 90 mins; format: organism-based; set-up: dose 100 mg/kg, route oral; how it was run: as §1
[7] = test system: Mus musculus; test: Analgesic activity in Swiss mouse assessed as inhibition of acetic acid-induced writhing response at 100 mg/kg, po administered 1 hr before acetic acid challenge measured for 30 mins relative to control; format: functional; how it was run: as §2
[8] = test system: Mus musculus; test: Analgesic activity in Swiss mouse assessed as inhibition of acetic acid-induced writhing response at 12.5 mg/kg, po administered 1 hr before acetic acid challenge measured for 30 mins relative to control; format: functional; how it was run: as §2
[9] = test system: Mus musculus; test: Analgesic activity in Swiss mouse assessed as inhibition of acetic acid-induced writhing response at 3.12 mg/kg, po administered 1 hr before acetic acid challenge measured for 30 mins relative to control; format: functional
[10] = test system: Mus musculus; test: Analgesic activity in Swiss mouse assessed as inhibition of acetic acid-induced writhing response at 6.25 mg/kg, po administered 1 hr before acetic acid challenge measured for 30 mins relative to control; format: functional; how it was run: as §2
[11] = test system: Mus musculus; test: Analgesic activity in Swiss mouse assessed as inhibition of acetic acid-induced writhing response at 1.6 mg/kg, po administered 1 hr before acetic acid challenge measured for 30 mins relative to control; format: functional
[12] = test system: Rattus norvegicus; test: Antiinflammatory activity against carrageenan-induced paw edema in Wistar rat assessed as inhibition of hind paw edema at 50 mg/kg, po administered 1 hr prior to carrageenan challenge measured after 3 hrs relative to control; format: functional; how it was run: as §3
[13] = test system: Rattus norvegicus; test: Antiinflammatory activity against carrageenan-induced paw edema in Wistar rat assessed as inhibition of hind paw edema at 25 mg/kg, po administered 1 hr prior to carrageenan challenge measured after 3 hrs relative to control; format: functional; how it was run: as §3
[14] = test system: Rattus norvegicus; test: Antiinflammatory activity against carrageenan-induced paw edema in Wistar rat assessed as inhibition of hind paw edema at 6.25 mg/kg, po administered 1 hr prior to carrageenan challenge measured after 3 hrs relative to control; format: functional; how it was run: as §3
[15] = test system: Rattus norvegicus; test: Antiinflammatory activity against carrageenan-induced paw edema in Wistar rat assessed as inhibition of hind paw edema at 12.5 mg/kg, po administered 1 hr prior to carrageenan challenge measured after 3 hrs relative to control; format: functional; how it was run: as §3

CCN(CC)C(=O)c1c(N2CCN(C)CC2)c2cccnc2n2c(C)cnc12
inhibition at 50 mg/kg [1]: 20% | inhibition in vivo at 25 mg/kg [2]: 83% | Activity [3]: Non-toxic | inhibition in vivo at 100 mg/kg [4]: 0% | inhibition in vivo at 50 mg/kg [5]: 86% | inhibition at 100 mg/kg [6]: 80% | inhibition in vivo at 100 mg/kg [7]: 85% | inhibition in vivo at 12.5 mg/kg [8]: 21%

CCN(CC)C(=O)c1c(N2CCN(c3ccccc3OC)CC2)c2cccnc2n2ccnc12
Activity [3]: Non-toxic | inhibition in vivo at 100 mg/kg [4]: 16% | inhibition in vivo at 50 mg/kg [5]: 0% | inhibition at 100 mg/kg [6]: 86% | inhibition in vivo at 100 mg/kg [7]: 63%

CCN(CC)C(=O)c1c(N2CCN(C)CC2)c2cccnc2n2ccnc12
inhibition at 50 mg/kg [1]: 41% | inhibition in vivo at 25 mg/kg [2]: 56% | Activity [3]: Non-toxic | inhibition in vivo at 100 mg/kg [4]: 0% | inhibition in vivo at 50 mg/kg [5]: 74% | inhibition at 100 mg/kg [6]: 77% | inhibition in vivo at 100 mg/kg [7]: 80% | inhibition in vivo at 12.5 mg/kg [8]: 32%

CCN(CC)C(=O)c1c(N2CCN(C)CC2)c2cccnc2n2c(C(C)C)nnc12
inhibition in vivo at 3.12 mg/kg [9]: 85% | inhibition at 50 mg/kg [1]: 100% | inhibition in vivo at 6.25 mg/kg [10]: 83% | inhibition in vivo at 1.6 mg/kg [11]: 39% | inhibition in vivo at 25 mg/kg [2]: 90% | Activity [3]: Non-toxic | inhibition in vivo at 50 mg/kg [5]: 85% | inhibition in vivo at 100 mg/kg [7]: 88% | inhibition in vivo at 12.5 mg/kg [8]: 92%

CCN(C)C(=O)c1c(NC(C)C)c2cccnc2n2c(C(C)C)nnc12
inhibition in vivo at 50 mg/kg [12]: 0% | Activity [3]: Non-toxic | inhibition in vivo at 100 mg/kg [4]: 46% | inhibition in vivo at 50 mg/kg [5]: 0% | inhibition at 100 mg/kg [6]: 96% | inhibition in vivo at 100 mg/kg [7]: 82%

CCN1CCN(c2c(C(=O)N(CC)CC)c3nccn3c3ncccc23)CC1
Activity [3]: Non-toxic | inhibition in vivo at 100 mg/kg [4]: 5% | inhibition in vivo at 50 mg/kg [5]: 30% | inhibition at 100 mg/kg [6]: 67% | inhibition in vivo at 100 mg/kg [7]: 80%

CCN(CC)C(=O)c1c(NCC(C)C)c2cccnc2n2ccnc12
inhibition at 50 mg/kg [1]: 28% | inhibition in vivo at 25 mg/kg [2]: 48% | Activity [3]: Non-toxic | inhibition in vivo at 100 mg/kg [4]: 0% | inhibition in vivo at 50 mg/kg [5]: 48% | inhibition at 100 mg/kg [6]: 68% | inhibition in vivo at 100 mg/kg [7]: 71% | inhibition in vivo at 12.5 mg/kg [8]: 0%

CCN1CCN(c2c(C(=O)N(CC)CC)c3ncc(C)n3c3ncccc23)CC1
inhibition at 50 mg/kg [1]: 46% | inhibition in vivo at 25 mg/kg [2]: 54% | Activity [3]: Non-toxic | inhibition in vivo at 100 mg/kg [4]: 10% | inhibition in vivo at 50 mg/kg [5]: 48% | inhibition at 100 mg/kg [6]: 63% | inhibition in vivo at 100 mg/kg [7]: 83% | inhibition in vivo at 12.5 mg/kg [8]: 0%

CCN(CC)C(=O)c1c(NC)c2cccnc2n2c(C)cnc12
inhibition in vivo at 50 mg/kg [12]: 20% | Activity [3]: Non-toxic | inhibition in vivo at 100 mg/kg [4]: 38% | inhibition in vivo at 50 mg/kg [5]: 0% | inhibition at 100 mg/kg [6]: 55% | inhibition in vivo at 100 mg/kg [7]: 73%

CCN(CC)C(=O)c1c(N(C)CC)c2cccnc2n2c(C(C)C)nnc12
inhibition at 50 mg/kg [1]: 22% | inhibition in vivo at 25 mg/kg [13]: 65% | inhibition in vivo at 50 mg/kg [12]: 67% | inhibition in vivo at 6.25 mg/kg [14]: 42% | inhibition in vivo at 25 mg/kg [2]: 17% | inhibition in vivo at 12.5 mg/kg [15]: 51% | Activity [3]: Non-toxic | inhibition in vivo at 100 mg/kg [4]: 71% | inhibition in vivo at 50 mg/kg [5]: 59% | inhibition in vivo at 100 mg/kg [7]: 81%

CCN(CC)C(=O)c1c(N2CCN(CCO)CC2)c2cccnc2n2ccnc12
Activity [3]: Non-toxic | inhibition in vivo at 100 mg/kg [4]: 0% | inhibition in vivo at 50 mg/kg [5]: 12% | inhibition at 100 mg/kg [6]: 39% | inhibition in vivo at 100 mg/kg [7]: 41%

CCCN(C)c1c(C(=O)N(CC)CC)c2nnc(C(C)C)n2c2ncccc12
inhibition in vivo at 25 mg/kg [13]: 42% | inhibition in vivo at 50 mg/kg [12]: 55% | inhibition in vivo at 6.25 mg/kg [14]: 23% | inhibition in vivo at 12.5 mg/kg [15]: 44% | Activity [3]: Non-toxic | inhibition in vivo at 100 mg/kg [4]: 71% | inhibition in vivo at 50 mg/kg [5]: 37% | inhibition at 100 mg/kg [6]: 62% | inhibition in vivo at 100 mg/kg [7]: 71%
